Reference: ChEMBL document CHEMBL3865799, “Synthesis of a series of novel dihydroartemisinin monomers and dimers containing chalcone as a linker and their anticancer activity” (Eur J Med Chem, 2016)
Activity calls are given as the source filed them. The calls are words filed in the database; no cut-off is given here.

Assays:
[1] = Cytotoxicity against human HL60 cells assessed as cell growth inhibition at 50 uM after 48 hrs by MTT assay; assay type: functional; settings: HL-60, 48 h, read-out: GI
Outline: (§1)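 HL-60 suspension cells, 1.5 × 10^4 per well, grown at 37 °C in 5% CO2 with 10% FCS. Treated 48 h with compound in DMSO (vehicle <0.2% v/v). MTT added 3 h before the end. Formazan dissolved in DMSO and read at 570 nm (reference 620 nm). % growth inhibition computed against untreated cells; IC50 taken from the concentration series.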

[2] = Cytotoxicity against human HepG2 cells assessed as cell growth inhibition at 30 uM after 48 hrs by MTT assay; assay type: functional; settings: HepG2, 48 h, read-out: GI
Outline: (§2)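 Adherent lines at 70–75% confluence, grown at 37 °C in 5% CO2 with 10% FCS. Exposed 48 h to compound in DMSO (vehicle <0.2% v/v). MTT dye added 3 h before termination; formazan dissolved in DMSO, OD 570 nm with 620 nm reference. Growth inhibition expressed as % of untreated; IC50 taken from the dose series.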

[3] = Cytotoxicity against human HepG2 cells assessed as cell growth inhibition at 50 uM after 48 hrs by MTT assay; assay type: functional; settings: HepG2, 48 h, read-out: GI; outline: as §2
[4] = Cytotoxicity against human HL60 cells assessed as cell growth inhibition at 1 uM after 48 hrs by MTT assay; assay type: functional; settings: HL-60, 48 h, read-out: GI; outline: as §1
[5] = Cytotoxicity against human HL60 cells assessed as cell growth inhibition after 48 hrs by MTT assay; assay type: functional, cell-based; settings: HL-60, 48 h; outline: as §1
[6] = Cytotoxicity against human PC3 cells assessed as cell growth inhibition after 48 hrs by MTT assay; assay type: functional, cell-based; settings: PC-3, 48 h
Outline: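 Exposed 48 h to compound in DMSO (vehicle <0.2% v/v). MTT dye added 3 h before termination; formazan dissolved in DMSO, OD 570 nm with 620 nm reference. Growth inhibition expressed as % of untreated; IC50 taken from the dose series.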

[7] = Selectivity index, ratio of IC50 for African green monkey Vero cells to IC50 for human LS180 cells; assay type: functional
Outline: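 Suspension cells were seeded at 1.5 × 10^4 per well and adherent lines at 70–75% confluence, then exposed to a range of concentrations. MTT was added 3 h before the end, formazan dissolved in DMSO, and OD read at 570 nm (reference 620 nm). Growth inhibition was taken relative to untreated cells. IC50 came from the MTT data; SI = IC50 in Vero cells / IC50 in the tumour line.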

[8] = Cell cycle arrest in human HL60 cells assessed as accumulation at G1 phase at 0.2 uM after 24 hrs by propidium iodide-DNA fluorescence based FACS analysis (reference value: 46 %); assay type: functional; settings: HL-60
Outline: (§3)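 HL-60 cells seeded at 0.5 × 10^6 cells/ml, exposed 24 h to compound (DMSO vehicle, <0.2% v/v). Pelleted at 400×g, PBS-washed, fixed in 70% ethanol at 4 °C overnight. RNase A treatment at 37 °C for 1.30 h, then propidium iodide staining for 20 min. Flow cytometry on 10,000 events, FL2-A vs FL2-W; subG0 (apoptotic) and phase populations gated.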

[9] = Cell cycle arrest in human HL60 cells assessed as accumulation at G2 phase at 0.2 uM after 24 hrs by propidium iodide-DNA fluorescence based FACS analysis (reference value: 1 %); assay type: functional; settings: HL-60; outline: as §3
[10] = Cell cycle arrest in human HL60 cells assessed as accumulation at G1 phase at 0.5 uM after 24 hrs by propidium iodide-DNA fluorescence based FACS analysis (reference value: 46 %); assay type: functional; settings: HL-60; outline: as §3
[11] = Cell cycle arrest in human HL60 cells assessed as accumulation at G2 phase at 5 uM after 24 hrs by propidium iodide-DNA fluorescence based FACS analysis (reference value: 1 %); assay type: functional; settings: HL-60; outline: as §3
[12] = Cell cycle arrest in human HL60 cells assessed as accumulation at subG0 phase at 5 uM after 24 hrs by propidium iodide-DNA fluorescence based FACS analysis (reference value: 5 %); settings: HL-60
[13] = Cytotoxicity against human PC3 cells assessed as cell growth inhibition at 0.5 uM after 48 hrs by MTT assay; assay type: functional; settings: PC-3, 48 h, read-out: GI; outline: as §2
[14] = Cytotoxicity against human MIAPaCa2 cells assessed as cell growth inhibition at 0.5 uM after 48 hrs by MTT assay; assay type: functional; settings: MIA PaCa-2, 48 h, read-out: GI; outline: as §2
[15] = Cytotoxicity against human MIAPaCa2 cells assessed as cell growth inhibition at 10 uM after 48 hrs by MTT assay; assay type: functional; settings: MIA PaCa-2, 48 h, read-out: GI; outline: as §2
[16] = Cytotoxicity against human PC3 cells assessed as cell growth inhibition at 1 uM after 48 hrs by MTT assay; assay type: functional; settings: PC-3, 48 h, read-out: GI; outline: as §2
[17] = Cytotoxicity against human PC3 cells assessed as cell growth inhibition at 10 uM after 48 hrs by MTT assay; assay type: functional; settings: PC-3, 48 h, read-out: GI; outline: as §2
[18] = Cytotoxicity against human HepG2 cells assessed as cell growth inhibition at 0.5 uM after 48 hrs by MTT assay; assay type: functional; settings: HepG2, 48 h, read-out: GI; outline: as §2
[19] = Cytotoxicity against human HepG2 cells assessed as cell growth inhibition at 1 uM after 48 hrs by MTT assay; assay type: functional; settings: HepG2, 48 h, read-out: GI; outline: as §2
[20] = Cytotoxicity against human HepG2 cells assessed as cell growth inhibition at 10 uM after 48 hrs by MTT assay; assay type: functional; settings: HepG2, 48 h, read-out: GI; outline: as §2
[21] = Cytotoxicity against human LS180 cells assessed as cell growth inhibition at 0.5 uM after 48 hrs by MTT assay; assay type: functional; settings: LS180, 48 h, read-out: GI; outline: as §2
[22] = Cytotoxicity against human LS180 cells assessed as cell growth inhibition at 1 uM after 48 hrs by MTT assay; assay type: functional; settings: LS180, 48 h, read-out: GI; outline: as §2
[23] = Cytotoxicity against human LS180 cells assessed as cell growth inhibition at 10 uM after 48 hrs by MTT assay; assay type: functional; settings: LS180, 48 h, read-out: GI; outline: as §2
HL-60 [24] = assay: Induction of apoptosis in human HL60 cells assessed as condensation of nuclei after 24 hrs by hoechst 33258 staining-based microscopic analysis; assay type: functional, cell-based
Outline: (§4)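 HL-60 cells at 0.5 × 10^6/ml were treated for 24 h with […] compound in DMSO vehicle (<0.2%). Cells were fixed in cold acetic acid:methanol (1:3) for 1 h on ice, spread on slides and air-dried overnight. Slides were stained with Hoechst 33258 for 30 min, mounted in glycerol:PBS and viewed by fluorescence microscopy at 20×. Morphology was checked by phase contrast. One of three experiments shown.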

HL-60 [25] = assay: Induction of apoptosis in human HL60 cells assessed as morphological alterations after 24 hrs by hoechst 33258 staining-based microscopic analysis; assay type: functional, cell-based; outline: as §4
HL-60 [26] = assay: Induction of apoptosis in human HL60 cells assessed as induction of apoptotic bodies at 0.5 uM after 24 hrs by hoechst 33258 staining-based microscopic analysis; assay type: functional, cell-based; outline: as §4
HL-60 [27] = assay: Induction of apoptosis in human HL60 cells assessed as blebs formation after 24 hrs phase contrast microscopic analysis; assay type: functional, cell-based
Outline: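 HL-60 cells at 0.5 × 10^6 cells/ml treated 24 h with compound at 0.2, 0.5, 1 or 5 (DMSO vehicle). Treated and control cells photographed under a phase contrast microscope at 20× and scored for morphology.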

[28] = Cell cycle arrest in human HL60 cells assessed as accumulation at subG0 phase after 24 hrs by propidium iodide-DNA fluorescence based FACS analysis; assay type: functional; settings: HL-60; outline: as §3
[29] = Lipophilicity, log P of the compound; assay type: physicochemical; settings: octanol/water
[30] = Lipophilicity, log P of the compound at pH 7; assay type: physicochemical; settings: buffer

Row | SMILES | inhibition of growth at 50 µM [1] | inhibition of growth at 30 µM [2] | inhibition of growth at 50 µM [3] | inhibition of growth at 1 µM [4] | IC50 [5] | IC50 [6] | Ratio IC50 [7] | Activity [8] | Activity [9] | Activity [10] | Activity [11] | Activity [12] | inhibition of growth at 0.5 µM [13] | inhibition of growth at 0.5 µM [14] | inhibition of growth at 10 µM [15] | inhibition of growth at 1 µM [16] | inhibition of growth at 10 µM [17] | inhibition of growth at 0.5 µM [18] | inhibition of growth at 1 µM [19] | inhibition of growth at 10 µM [20] | also measured
1 | C[C@H]1[C@@H](O)O[C@@H]2O[C@@]3(C)CC[C@H]4[C@H](C)CC[C@@H]1[C@@]24OO3 [ARTENIMOL] | 93% | 36% | 39% | 48.1% | 2000 nM | > 100 µM | 19 | 49% | 2% | 58% | 5% | 27% |  |  |  |  |  |  |  |  | 
2 | C[C@H]1[C@@H](OCCOc2ccc(/C=C/C(=O)c3ccc(O)cc3)cc2)O[C@@H]2O[C@@]3(C)CC[C@H]4[C@H](C)CC[C@@H]1[C@@]24OO3 | 93.6% | 68.3 to 86.8% | 55.2 to 82.3% | 78.8% | 300 nM | 14 µM | 96 | 49% | 5% | 59% | 10% | 95% | 19.3% | 6.2% | 16.8% | 25.4% | 41.5% | 20.2% | 23.8% | 60.4% | inhibition of growth at 0.5 µM [21]: 32.2%; inhibition of growth at 1 µM [22]: 36.5%; inhibition of growth at 10 µM [23]: 36.6%; Activity (HL-60 [24]): Dose-dependent effect; Activity (HL-60 [25]): Dose-dependent effect; Activity (HL-60 [26]): Active; Activity (HL-60 [27]): Dose-dependent effect; Activity [28]: Dose-dependent effect; logP [29]: 6.33; logP [30]: -5.96
3 | C[C@H]1[C@@H](OCCOc2cccc(C(=O)/C=C/c3ccc(O)cc3)c2)O[C@@H]2O[C@@]3(C)CC[C@H]4[C@H](C)CC[C@@H]1[C@@]24OO3 | 94.8% | 37.8 to 77.4% | 33.2 to 64.5% | 57% | 400 nM | 18 µM | >200 | 49% | 6% | 54% | 16% |  | 15.2% | 12.7% | 15.1% | 22.8% | 29.6% | 25.2% | 29.6% | 37.7% | inhibition of growth at 0.5 µM [21]: 21.7%; inhibition of growth at 1 µM [22]: 24.7%; inhibition of growth at 10 µM [23]: 27.2%; Activity (HL-60 [24]): Dose-dependent effect; Activity (HL-60 [25]): Dose-dependent effect; Activity (HL-60 [26]): Active; Activity (HL-60 [27]): Dose-dependent effect; Activity [28]: Dose-dependent effect; logP [29]: 6.33; logP [30]: -5.96
